# Source: ChEMBL document CHEMBL4138193, “Novel indole and triazole based hybrid molecules exhibit potent anti-adipogenic and antidyslipidemic activity by activating Wnt3a/β-catenin pathway” (Eur J Med Chem, 2018)
# Active and inactive are the calls of the source. No cut-off for these calls is given here.
# Legend:
# [1] = test system: Syrian golden hamster; experiment: Induction of reverse cholestrol transport in high fat diet-induced dyslipidemia Syrian Golden hamster model assessed as increase in SCARB1 mRNA expression in liver at 100 mg/kg, po administered for 1 week by qRT-PCR analysis; type: functional, organism-based; conditions: Mesocricetus auratus
# [2] = test system: Syrian golden hamster; experiment: Induction of reverse cholestrol transport in high fat diet-induced dyslipidemia Syrian Golden hamster model assessed as decrease in NPCL1 mRNA expression in liver at 100 mg/kg, po administered for 1 week by qRT-PCR analysis; type: functional, organism-based; conditions: Mesocricetus auratus
# [3] = test system: 3T3-L1; experiment: Anti-adipogenic activity in mouse 3T3L1 cells assessed as inhibition of adipogenesis after 20 mins by Oil Red O staining based assay; type: functional, cell-based; conditions: 3T3-L1, 20 min
# Summary of the method: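 3T3-L1 preadipocytes differentiated with compound at 0.1, 1, 3, 10, 30, 100 and 300 µM. Oil red O absorbance read at 492 nm, concentrations log-transformed and fitted by non-linear regression to give IC50. Two to three independent experiments, mean ± SEM.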
# [4] = test system: 3T3-L1; experiment: Cytotoxicity against mouse 3T3L1 cells at 1 to 1000 uM after 24 hrs by MTT assay; type: cell-based; conditions: 3t3-l1, 24 h
# Summary of the method: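 3T3-L1 cells seeded at 1×10^4 per well and grown 24 hr, then exposed to 1–1000 µM for 24 hr. Medium was replaced with MTT medium ([…]) for 3 hr and the formazan dissolved in DMSO. Absorbance read at 570 nm; three independent experiments, mean ± SD.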
# [5] = species on record: Mus musculus; experiment: Activation of Wnt3a/beta-catenin in mouse 3T3L1 cells assessed as down-regulation of AP2 mRNA expression at 20 uM by qRT-PCR analysis; type: cell-based
# Summary of the method: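 3T3-L1 cells differentiated with IBMX/dexamethasone/insulin media with or without 20 µM compound over the differentiation period. RNA extracted with TRIZOL, 500 ng reverse-transcribed to cDNA, then quantitative real-time PCR. Three independent experiments run in triplicate, mean ± SD, one-way ANOVA with Bonferroni posttest.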
# [6] = test system: 3T3-L1; experiment: Induction of Wnt5a mRNA expression in mouse 3T3L1 cells at 20 uM by qRT-PCR analysis; type: functional, cell-based
# Summary of the method: (§1)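 3T3-L1 cells induced with MDI differentiation medium with or without 20 µM. RNA isolated with TRIzol and 500 ng reverse-transcribed to cDNA for real-time PCR. n=3 with triplicates, mean ± SD; one-way ANOVA with Bonferroni post-test.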
# [7] = test system: 3T3-L1; experiment: Induction of Wnt5b mRNA expression in mouse 3T3L1 cells at 20 uM by qRT-PCR analysis; type: functional, cell-based; summary of the method: as §1
# [8] = species on record: Mus musculus; experiment: Activation of Wnt3a/beta-catenin in mouse 3T3L1 cells assessed as induction of TCF1 expression at 20 uM after 16 to 24 hrs by Western blot analysis; type: cell-based
# [9] = species on record: Mus musculus; experiment: Activation of Wnt3a/beta-catenin in mouse 3T3L1 cells assessed as down-regulation of cyclinD3 expression at 20 uM after 16 to 24 hrs in presence of FH353 by Western blot analysis; type: cell-based
# Summary of the method: (§2)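 Confluent 3T3-L1 cells given differentiation media (IBMX/insulin/dexamethasone) with 20 µM compound, with or without the β-catenin/TCF inhibitor FH353 (10 µM). Proteins isolated at 16 and 24 h and Western blotted after SDS-PAGE and nitrocellulose transfer. Blocking in 5% milk/TBS-T, primary antibody overnight at 4 °C, chemiluminescent detection, β-actin control, three independent experiments.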
# [10] = test system: Syrian golden hamster; experiment: Effect on serum HDL level in high fat diet-induced dyslipidemia Syrian Golden hamster model at 100 mg/kg, po administered for 1 week followed by overnight fasting post last dose by clinical bio-analyzer analysis; type: ADME, organism-based, Mesocricetus auratus; conditions: in vivo, 168 h
# Summary of the method: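 Male Syrian Golden hamsters (8-10 weeks, 100-120 g), 4 per group, given 45% kCal high fat diet for 4 days, then HFD plus oral dosing in 0.5% w/v NaCMC for one week. After an overnight fast, blood was taken from the retro-orbital plexus under anesthesia and serum was analysed on a clinical bio-analyzer. Mean ± SEM; one-way ANOVA with Bonferroni post-test.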
# [11] = test system: Syrian golden hamster; experiment: Anti-dyslipidemic activity in high fat diet-induced dyslipidemia Syrian Golden hamster model assessed as decrease in serum AST levels at 100 mg/kg, po administered for 1 week followed by overnight fasting post last dose by clinical bio-analyzer analysis; type: functional, organism-based; conditions: Mesocricetus auratus
# Summary of the method: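 Male Syrian golden hamsters (8–10 wk, 100–120 g), 4 per group, given 45% kcal HFD for 4 days, then 100 mg/kg p.o. in 0.5% NaCMC daily for one week alongside HFD. Blood taken from retro-orbital plexus after overnight fast. TG, HDL, LDL, ALT, AST measured on a clinical bio-analyzer and NEFA by kit. Mean ± SEM, one-way ANOVA with Bonferroni.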
# [12] = test system: Syrian golden hamster; experiment: Induction of reverse cholestrol transport in high fat diet-induced dyslipidemia Syrian Golden hamster model assessed as increase in PPARalpha mRNA expression in liver at 100 mg/kg, po administered for 1 week by qRT-PCR analysis; type: functional, organism-based; conditions: Mesocricetus auratus
# [13] = test system: Syrian golden hamster; experiment: Induction of reverse cholestrol transport in high fat diet-induced dyslipidemia Syrian Golden hamster model assessed as increase in HNF1alpha mRNA expression in liver at 100 mg/kg, po administered for 1 week by qRT-PCR analysis; type: functional, organism-based; conditions: Mesocricetus auratus
# [14] = test system: Syrian golden hamster; experiment: Induction of reverse cholestrol transport in high fat diet-induced dyslipidemia Syrian Golden hamster model assessed as increase in ABCG8 mRNA expression in eWAT at 100 mg/kg, po administered for 1 week by qRT-PCR analysis; type: functional, organism-based; conditions: Mesocricetus auratus
# [15] = test system: Syrian golden hamster; experiment: Induction of reverse cholestrol transport in high fat diet-induced dyslipidemia Syrian Golden hamster model assessed as reduction in adipocyte hypertrophy at 100 mg/kg, po administered for 1 week by H and E staining based assay; type: functional, organism-based; conditions: Mesocricetus auratus
# Summary of the method: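 Male Syrian Golden hamsters on 45% kCal HFD, dosed 100 mg/kg p.o. in 0.5% NaCMC for one week, 4 per group. Food intake and body weight recorded daily. At the end, animals were saline-perfused and liver and eWAT were excised and weighed. Paraffin sections stained with H&E and imaged at 20x.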
# [16] = species on record: Mus musculus; experiment: Activation of Wnt3a/beta-catenin in differentiated mouse 3T3L1 cells assessed as down-regulation of FAS protein expression at 20 uM after 16 to 24 hrs by Western blot analysis
# Summary of the method: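 3T3-L1 preadipocytes grown to confluence in high-glucose DMEM/10% FBS, then given differentiation media (0.5 mM IBMX, 5 µg/ml insulin, 250 nM dexamethasone) with or without 20 µM compound. Protein isolated at set time points, lysed with protease/phosphatase inhibitors, BCA-quantified, resolved by 8–12% SDS-PAGE, immunoblotted with ECL detection. β-actin loading control, densitometry normalized to actin, n=3.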
# [17] = test system: 3T3-L1; experiment: Anti-adipogenic activity in mouse 3T3L1 pre-adipocytes in differentiation media assessed as reduction in lipid accumulation at 20 uM after 20 mins in presence of beta-catenin/TCF complex inhibitor FH353 by Oil Red O absorbance method; type: functional, cell-based
# Summary of the method: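 3T3-L1 cells differentiated with 20 µM compound with or without FH353 (10 µM) in differentiation media. Oil red O extracted and absorbance read at 492 nm, n=3, mean ± SD, Student t test.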
# [18] = species on record: Mus musculus; experiment: Activation of Wnt3a/beta-catenin in differentiated mouse 3T3L1 cells assessed as upregulation of phosphorylated beta-catenin expression at 20 uM after 16 to 24 hrs in presence of beta-catenin/TCF complex inhibitor FH353 by Western blot analysis; summary of the method: as §2
structure (smiles),measurement,setting,value
Cc1ccc(S(=O)(=O)N(Cc2cn(Cc3cccc(F)c3F)nn2)Cc2cn(S(=O)(=O)c3ccc(C)cc3)c3ccccc23)cc1,Activity,[1],Active
same,Activity,[2],Active
same,IC50,[3],1700 nM
same,Activity,[4],Non-Toxic
same,Activity,[5],Active
same,Activity,[6],inactive
same,Activity,[7],inactive
same,Activity,[8],Active
same,Activity,[9],inactive
same,Activity,[10],Non-Toxic
same,Activity,[11],Active
same,Activity,[12],Active
same,Activity,[13],Active
same,Activity,[14],Active
same,Activity,[15],Active
same,Activity,[16],Active
same,Activity,[17],inactive
same,Activity,[18],inactive
